The values below come from ChEMBL document CHEMBL3351238, “Part I. Synthesis, biological evaluation and docking studies of new 2-furylbenzimidazoles as antiangiogenic agents” (Eur J Med Chem, 2014).

Converted amounts (≈) assume the structure as drawn.

For test [1], the system named is MCF7. Put plainly: Cytotoxicity against human MCF7 cells after 48 hrs by sulforhodamine B assay. Format: functional, cell-based. Conditions: MCF7, 48 h. The procedure, abridged: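 MCF-7 cells seeded at 10^4 per well and allowed 24 h to attach, then exposed to 0.0, 5.0, 12.5, 25.0 and 50 μg/ml, six wells per dose, for 48 h at 37 °C in 5% CO2. Cells were fixed and stained with sulforhodamine B. Bound dye was recovered in Tris EDTA and read on an ELISA reader. IC50 taken from the survival-fraction versus concentration curve.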
(In general: In SRB staining, fixed cells bind dye roughly in proportion to their protein.)

In test [2] the test system is MCF7. The test can be described thus: Inhibition of VEGF production in human MCF7 cells at cytotoxic IC50 level after 24 hrs by ELISA. Format: functional. In a few lines: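 MCF-7 from ATCC, grown in DMEM with 10% heat-inactivated FCS, penicillin and streptomycin at 37 °C in 5% CO2, 0.50 × 10^6 cells per 25 cm2 flask. Compound in DMSO (tamoxifen as reference) added for 24 h. Cells homogenized in saline. Human VEGF measured by double-antibody sandwich ELISA (biotin antibody, streptavidin-HRP, A450) against a standard curve, duplicate determinations. Inhibition relative to untreated cells.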
A general note: An ELISA detects its analyte on a solid surface through an enzyme-linked reagent.

Test [3] deals with T1, Prostaglandin G/H synthase 1 (Ovis aries, UniProt P05979).
T1 sequence (P05979 whole entry): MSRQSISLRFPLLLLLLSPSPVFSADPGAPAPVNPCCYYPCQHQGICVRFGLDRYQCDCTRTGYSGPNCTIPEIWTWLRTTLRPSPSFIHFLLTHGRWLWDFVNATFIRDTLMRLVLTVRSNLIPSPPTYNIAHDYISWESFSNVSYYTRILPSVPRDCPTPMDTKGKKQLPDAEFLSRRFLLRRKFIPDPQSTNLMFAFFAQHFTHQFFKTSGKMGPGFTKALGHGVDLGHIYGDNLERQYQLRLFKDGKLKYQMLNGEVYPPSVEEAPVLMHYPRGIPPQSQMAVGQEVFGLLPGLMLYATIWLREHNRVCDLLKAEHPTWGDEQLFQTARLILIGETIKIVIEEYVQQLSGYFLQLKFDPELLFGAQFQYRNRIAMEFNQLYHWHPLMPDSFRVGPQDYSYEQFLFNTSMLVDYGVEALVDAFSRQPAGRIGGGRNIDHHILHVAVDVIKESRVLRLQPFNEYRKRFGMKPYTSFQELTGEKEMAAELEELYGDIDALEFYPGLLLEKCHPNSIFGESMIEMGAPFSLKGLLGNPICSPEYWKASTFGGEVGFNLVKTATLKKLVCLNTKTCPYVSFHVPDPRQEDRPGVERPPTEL
Put plainly: Inhibition of ovine COX1 assessed as reduction in PGH2-dervied PGF2alpha production using arachidonic acid substrate by enzyme immunoassay. The procedure, abridged: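 Arachidonic acid added and reaction stopped with HCl after 2 min. PGH2 reduced with SnCl2 and PGF2α quantified by competitive EIA at 410 nm. IC50 from concentration–inhibition curve, duplicates.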

For orientation: IC50 means the concentration needed to halve the response being measured. In test [1], `Cc1ccc(-c2nc3ccccc3[nH]2)o1` returned an IC50 of 14 µg/mL (≈ 70.6 µM). Moreover, the “inhibition (INH)” value in test [2] came out at 95%.

The molecule `CCOC(=O)Cn1c(-c2ccco2)nc2ccccc21` came in with an IC50 in test [1] of 15.2 µg/mL (≈ 56.2 µM). Besides, the “inhibition (INH)” value in test [2] is recorded as 62%.

`CCOC(=O)Cn1c(-c2ccc(C)o2)nc2ccccc21` had an IC50 in test [1] of 17.8 µg/mL (≈ 62.6 µM). For the same molecule, the “inhibition (INH)” value in test [2] turned out to be 28%.

For the molecule `c1ccc(Cn2c(-c3ccco3)nc3ccccc32)cc1`, in test [1], the IC50 is 6.98 µg/mL (≈ 25.4 µM). Moreover, the “inhibition (INH)” value in test [2] is listed as 98%.

The molecule `O=S(=O)(c1ccccc1)n1c(-c2ccco2)nc2ccccc21` yielded an IC50 in test [1] of 21.2 µg/mL (≈ 65.4 µM). Also, the “inhibition (INH)” value in test [2] is recorded as 14%.

`Cc1ccc(-c2nc3ccccc3n2S(=O)(=O)c2ccccc2)o1` yielded a concentration for half-maximal inhibition (IC50) in test [1] of 8.63 µg/mL (≈ 25.5 µM). The “inhibition (INH)” value in test [2] worked out at 98%.

For `NNC(=O)Cn1c(-c2ccco2)nc2ccccc21`, the IC50 in test [1] turned out to be 20.2 µg/mL (≈ 78.8 µM). The “inhibition (INH)” value in test [2] amounted to 24%.

For `Cc1ccc(-c2nc3ccccc3n2CC(=O)NN)o1`, the IC50 was 22.4 µg/mL (≈ 82.9 µM) in test [1] and over 50 µM in test [3]. Moreover, the “inhibition (INH)” value in test [2] amounted to 86%.

`NNC(=O)Cn1c(-c2ccc(CNc3ccncc3)o2)nc2ccccc21`: the results for the half-inhibitory concentration (IC50) in test [1] and in test [3] were 22 µg/mL (≈ 60.7 µM) and over 50 µM, respectively. For the same molecule, the “inhibition (INH)” value in test [2] is given as 90%.

`NNC(=O)Cn1c(-c2ccc(CNCc3ccccc3)o2)nc2ccccc21` showed an IC50 in test [1] of 19.3 µg/mL (≈ 51.4 µM). Also, in test [2], the “inhibition (INH)” value was found to be 19%.

In test [1], `S=c1[nH]nc(Cn2c(-c3ccco3)nc3ccccc32)o1` gave an IC50 of 16.9 µg/mL (≈ 56.6 µM). Also, the “inhibition (INH)” value in test [2] worked out at 41%.

In test [1], `Cc1ccc(-c2nc3ccccc3n2Cc2n[nH]c(=S)o2)o1` had an IC50 of 16.6 µg/mL (≈ 53.1 µM). For the same molecule, the “inhibition (INH)” value in test [2] is reported as 39%.

`CCOC(=O)C/C(C)=N/NC(=O)Cn1c(-c2ccco2)nc2ccccc21`: in test [1], the IC50 is 17 µg/mL (≈ 46.1 µM). Also, in test [2], the “inhibition (INH)” value is 38%.

In test [1], `CCOC(=O)C/C(C)=N/NC(=O)Cn1c(-c2ccc(C)o2)nc2ccccc21` displayed an IC50 of 19.6 µg/mL (≈ 51.3 µM). Further, the “inhibition (INH)” value in test [2] was 24%.

Take `Nn1c(Cn2c(-c3ccco3)nc3ccccc32)n[nH]c1=S`: the IC50 was 20.5 µg/mL (≈ 65.6 µM) in test [1] and over 50 µM in test [3]. In addition, the “inhibition (INH)” value in test [2] stood at 91%.

Regarding `CSc1nnc(-n2c(-c3ccco3)nc3ccccc32)o1`, half-maximal inhibition in test [1] (IC50) was put at 19.3 µg/mL (≈ 64.7 µM). Further, in test [2], the “inhibition (INH)” value worked out at 16%.

In test [1], `c1coc(-c2nc3ccccc3[nH]2)c1` [FUBERIDAZOLE] came in with an IC50 of 21.5 µg/mL (≈ 117 µM). The “inhibition (INH)” value in test [2] worked out at 15%.

In turn, `CC/C(=C(\c1ccccc1)c1ccc(OCCN(C)C)cc1)c1ccccc1` [TAMOXIFEN] returned an IC50 in test [1] of 8 µg/mL (≈ 21.5 µM). Besides, in test [2], the “inhibition (INH)” value is listed as 98%.
